{"source": "ChEMBL document CHEMBL5154772", "about": "“Biological Investigation of a Water-Soluble Isoginkgetin-Phosphate Analogue, Targeting the Spliceosome with In Vivo Antitumor Activity” (J Med Chem, 2022)", "key": {"[1]": {"assay": "Toxicity in C57BL/6 mouse assessed as change in liver weight at 50 mg/kg, ip administered as single dose and measured after 15 days (reference value: 1.2 to 1.3 g)", "assay_type": "organism-based", "details": "in vivo, 360 h, time 15 day", "method_in_brief": "(§1)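 Female C57BL/6 mice given one IP injection of 100 µL, at 50, 100, 250 or 500 mg/kg in sterile PBS, two mice per dose; PBS-injected controls. Behaviour checked right after and at 30 min. Body weight recorded every 2–3 days for 15 days, then liver, spleen and kidneys weighed.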"}, "[2]": {"assay": "Toxicity in C57BL/6 mouse assessed as change in liver weight at 500 mg/kg, ip administered as single dose and measured after 15 days (reference value: 1.2 to 1.3 g)", "assay_type": "organism-based", "details": "in vivo, 360 h, time 15 day", "method_in_brief": "as §1"}, "[3]": {"assay": "Toxicity in C57BL/6 mouse assessed as change in kidney weight at 100 mg/kg, ip administered as single dose and measured after 15 days (reference value: 0.3 g)", "assay_type": "organism-based", "details": "in vivo, 360 h, time 15 day", "method_in_brief": "as §1"}, "[4]": {"assay": "Antitumour activity against mouse wild type MCA-205 cells implanted in C57BL/6 mouse assessed as tumor size by measuring cell killing pretreatment at 2.5 mg/kg, iv administered starting from day 7 post inoculation at five days interval upto 17 days relative to control", "assay_type": "functional", "details": "time <= 17 day", "method_in_brief": "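Female C57BL/6 mice (6 weeks old) given subcutaneous MCA205 WT fibrosarcoma in the right flank. 2.5 mg/kg given intravenously on days 7, 12 and 17 after inoculation; untreated controls. Tumour area recorded every 3–4 days until ethical endpoints, then tumour size at killing. Groups compared by one-way ANOVA.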"}, "[5]": {"assay": "Antiproliferative activity against mouse MCA-205 cells assessed as decrease in cell viability at 10 uM measured after 72 hrs by MTT based colorimetric assay", "assay_type": "functional"}, "[6]": {"assay": "Stability in human plasma assessed as compound remaining incubated up to 2 hrs by HPLC-MS/MS analysis", "assay_type": "ADME, cell-free", "details": "read-out: Stability", "method_in_brief": "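Incubation in mouse or human plasma for up to 2 h, with compound remaining expressed as a percentage.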"}, "[7]": {"assay": "Plasma protein binding in mouse assessed as unbound fraction at 2 uM by rapid equilibrium dialysis based LC-MS/MS analysis", "assay_type": "ADME, cell-free", "method_in_brief": "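Binding was measured at 2 μM in triplicate by rapid equilibrium dialysis (8K MWCO). Quantification was by UPLC-MS/MS on a phenyl column in positive ESI MRM mode (m/z 727>567), with an ammonium formate pH 5 / 1,5-DMHA mobile phase at 50 °C. Both unbound fraction (fu) and % bound are reported.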"}, "[8]": {"target": "Beta-1 adrenergic receptor (Homo sapiens) (UniProt P08588)", "sequence (P08588 whole entry, looked up)": "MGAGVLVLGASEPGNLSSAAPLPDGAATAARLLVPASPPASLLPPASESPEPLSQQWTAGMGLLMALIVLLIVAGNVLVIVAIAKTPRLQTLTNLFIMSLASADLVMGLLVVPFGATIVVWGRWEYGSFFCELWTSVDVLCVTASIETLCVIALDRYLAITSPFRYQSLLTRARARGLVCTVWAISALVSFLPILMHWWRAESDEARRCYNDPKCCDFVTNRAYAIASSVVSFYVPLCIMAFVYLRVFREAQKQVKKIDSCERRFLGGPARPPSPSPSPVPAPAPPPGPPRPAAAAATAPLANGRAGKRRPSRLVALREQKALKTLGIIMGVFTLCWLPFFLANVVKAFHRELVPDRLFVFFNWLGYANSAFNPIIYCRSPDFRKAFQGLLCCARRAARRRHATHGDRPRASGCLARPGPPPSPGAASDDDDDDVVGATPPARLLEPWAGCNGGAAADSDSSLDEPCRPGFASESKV", "assay": "Antagonist activity at ADRB1 (unknown origin) at 10 uM", "assay_type": "functional", "design": "scale not given: the % may be the effect or the level left", "method_in_brief": "(§2)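 Single-concentration safety screen at 10 μM across a 47-target panel. GPCRs were run in antagonist mode and enzymes in inhibitor mode.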"}, "[9]": {"target": "Delta-type opioid receptor (Homo sapiens) (UniProt P41143)", "sequence (P41143 whole entry)": "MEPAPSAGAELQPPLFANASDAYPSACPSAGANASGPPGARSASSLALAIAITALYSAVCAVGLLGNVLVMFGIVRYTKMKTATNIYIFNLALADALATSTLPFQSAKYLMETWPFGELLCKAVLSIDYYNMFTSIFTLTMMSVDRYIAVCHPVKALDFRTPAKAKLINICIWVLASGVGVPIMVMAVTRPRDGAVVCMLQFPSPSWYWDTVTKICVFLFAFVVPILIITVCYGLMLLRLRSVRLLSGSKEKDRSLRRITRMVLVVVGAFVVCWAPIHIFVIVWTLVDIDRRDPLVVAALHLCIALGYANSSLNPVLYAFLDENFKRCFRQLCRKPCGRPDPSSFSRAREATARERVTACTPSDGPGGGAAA", "assay": "Antagonist activity at OPRD1 (unknown origin) at 10 uM", "assay_type": "functional", "design": "scale not given: the % may be the effect or the level left", "details": "filed as antagonist", "method_in_brief": "as §2"}, "[10]": {"target": "3',5'-cyclic-AMP phosphodiesterase 4D (Homo sapiens) (UniProt Q08499)", "sequence (Q08499 whole entry)": "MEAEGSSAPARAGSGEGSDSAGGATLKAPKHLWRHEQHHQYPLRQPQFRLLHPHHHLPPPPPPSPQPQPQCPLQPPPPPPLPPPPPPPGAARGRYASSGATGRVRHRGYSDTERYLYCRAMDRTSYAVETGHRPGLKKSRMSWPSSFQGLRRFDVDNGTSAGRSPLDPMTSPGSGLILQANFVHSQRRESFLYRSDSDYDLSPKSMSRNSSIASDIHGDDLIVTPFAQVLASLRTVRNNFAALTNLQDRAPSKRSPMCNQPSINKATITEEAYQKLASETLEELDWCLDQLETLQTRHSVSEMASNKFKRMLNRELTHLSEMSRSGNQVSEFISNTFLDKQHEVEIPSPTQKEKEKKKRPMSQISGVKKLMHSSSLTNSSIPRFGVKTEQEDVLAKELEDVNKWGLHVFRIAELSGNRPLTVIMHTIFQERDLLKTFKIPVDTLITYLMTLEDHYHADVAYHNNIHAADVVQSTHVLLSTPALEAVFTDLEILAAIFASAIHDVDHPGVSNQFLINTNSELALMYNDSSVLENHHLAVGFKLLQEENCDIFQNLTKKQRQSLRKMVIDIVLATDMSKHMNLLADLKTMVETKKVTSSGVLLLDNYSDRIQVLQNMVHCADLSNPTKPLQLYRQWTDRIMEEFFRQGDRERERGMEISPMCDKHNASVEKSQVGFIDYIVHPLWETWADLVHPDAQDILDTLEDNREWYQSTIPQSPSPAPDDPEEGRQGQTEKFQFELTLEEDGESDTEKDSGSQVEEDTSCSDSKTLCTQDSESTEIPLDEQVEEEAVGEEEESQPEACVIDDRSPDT", "assay": "Inhibition of PDE4D2 (unknown origin) at 10 uM", "method_in_brief": "as §2"}, "[11]": {"assay": "Cmax in Beagle dog at 26.76 mg/kg, iv administered as single dose measured up to 24 hrs", "assay_type": "ADME, organism-based, Canis lupus familiaris", "design": "time < 24 hrs, dose 26.76 mg/kg, route iv", "details": "in vivo", "method_in_brief": "(§3)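 Single intravenous dose. Mice were male C57BL/6J, 12 per route; tail-vein blood was collected under sodium heparin, with 3 mice sampled at each pair of times (0.083/2, 0.25/4, 0.5/8, 1/24 h). Dogs were male beagles (n=3); jugular blood was collected under K2 EDTA predose and at 0.083, 0.25, 0.5, 1, 2, 4, 6, 8 and 24 h. Plasma was prepared from the samples.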"}, "[12]": {"assay": "Tmax in C57BL/6J mouse at 9.103 mg/kg, ip administered as single dose measured up to 24 hrs", "assay_type": "ADME, organism-based", "details": "in vivo", "method_in_brief": "(§4)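 Single intraperitoneal dose in male C57BL/6J mice (12 per route). Tail-vein blood was collected under sodium heparin for plasma, with 3 mice sampled at each pair of times: 0.083/2, 0.25/4, 0.5/8 and 1/24 h. F denotes bioavailability.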"}, "[13]": {"assay": "Tmax in C57BL/6J mouse at 0.711 mg/kg, iv administered as single dose measured up to 24 hrs", "assay_type": "ADME, organism-based", "details": "in vivo", "method_in_brief": "as §3"}, "[14]": {"assay": "Half life in C57BL/6J mouse at 9.103 mg/kg, ip administered as single dose measured up to 24 hrs", "assay_type": "ADME, organism-based", "details": "in vivo", "method_in_brief": "as §4"}, "[15]": {"assay": "Half life in C57BL/6J mouse at 0.711 mg/kg, iv administered as single dose measured up to 24 hrs", "assay_type": "ADME, organism-based", "details": "in vivo", "method_in_brief": "as §3"}, "[16]": {"assay": "Half life in Beagle dog at 26.76 mg/kg, iv administered as single dose measured up to 24 hrs", "assay_type": "ADME, organism-based, Canis lupus familiaris", "details": "in vivo", "method_in_brief": "as §3"}, "[17]": {"assay": "Total clearance in C57BL/6J mouse at 9.103 mg/kg, ip administered as single dose measured up to 24 hrs", "assay_type": "ADME, organism-based", "details": "in vivo", "method_in_brief": "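Male C57BL/6J mice, single IP dose. Tail-vein blood into sodium heparin for plasma. Twelve mice per route, three per pair of time points: 0.083 and 2 h, 0.25 and 4 h, 0.5 and 8 h, 1 and 24 h. Parameters derived from plasma concentration–time data.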"}, "[18]": {"assay": "Oral bioavailability in C57BL/6J mouse at 9.103 mg/kg administered as single dose measured up to 24 hrs", "assay_type": "ADME, organism-based", "details": "in vivo"}, "[19]": {"assay": "Toxicity in C57BL/6 mouse assessed as change in body weight at 250 mg/kg, ip administered as single dose and measured after 15 days (reference value: 23.5 to 24.2 g)", "assay_type": "organism-based", "details": "in vivo, 360 h, time 15 day", "method_in_brief": "as §1"}, "[20]": {"assay": "Toxicity in C57BL/6 mouse assessed as change in body weight at 500 mg/kg, ip administered as single dose and measured after 15 days (reference value: 23.5 to 24.2 g)", "assay_type": "organism-based", "details": "in vivo, 360 h, time 15 day", "method_in_brief": "as §1"}, "[21]": {"assay": "Toxicity in C57BL/6 mouse assessed as change in spleen weight at 50 mg/kg, ip administered as single dose and measured after 15 days (reference value: 0.1 to 0.2 g)", "assay_type": "organism-based", "details": "in vivo, 360 h, time 15 day", "method_in_brief": "as §1"}, "[22]": {"assay": "Toxicity in C57BL/6 mouse assessed as change in spleen weight at 100 mg/kg, ip administered as single dose and measured after 15 days (reference value: 0.1 to 0.2 g)", "assay_type": "organism-based", "details": "in vivo, 360 h, time 15 day", "method_in_brief": "as §1"}, "[23]": {"assay": "Toxicity in C57BL/6 mouse assessed as change in spleen weight at 250 mg/kg, ip administered as single dose and measured after 15 days (reference value: […])", "assay_type": "organism-based", "details": "in vivo, 360 h, time 15 day", "method_in_brief": "as §1"}, "[24]": {"assay": "Toxicity in C57BL/6 mouse assessed as change in kidney weight at 50 mg/kg, ip administered as single dose and measured after 15 days (reference value: 0.3 g)", "assay_type": "organism-based", "details": "in vivo, 360 h, time 15 day", "method_in_brief": "as §1"}, "[25]": {"assay": "Toxicity in C57BL/6 mouse assessed as change in kidney weight at 500 mg/kg, ip administered as single dose and measured after 15 days (reference value: 0.3 g)", "assay_type": "organism-based", "details": "in vivo, 360 h, time 15 day", "method_in_brief": "as §1"}, "[26]": {"assay": "Acute toxicity in C57BL/6 mouse assessed as mortality at 500 mg/kg, ip administered as single dose and measured after 15 days", "assay_type": "organism-based", "details": "in vivo, 360 h, time 15 day", "method_in_brief": "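Single intraperitoneal injection (100 µL) into female C57BL/6 mice, with IP2 diluted in sterile PBS at 50, 100, 250 or 500 mg/kg; PBS-treated controls. Behaviour watched right after and at 30 min. Body weight followed every 2–3 days for 15 days. Euthanasia criterion was weight loss ≥20%. Liver, spleen and kidney weights taken at day 15.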"}}}
{"molecule": "COc1ccc(-c2cc(=O)c3c(O)cc(OP(=O)([O-])[O-])c(-c4cc(-c5cc(=O)c6c(O)cc(OP(=O)([O-])[O-])cc6o5)ccc4OC)c3o2)cc1.[Na+].[Na+].[Na+].[Na+]", "values": [{"measurement": "Activity", "setting": "[1]", "result": 1, "unit": "g"}, {"measurement": "Activity", "setting": "[2]", "result": 1, "unit": "g"}, {"measurement": "Activity", "setting": "[3]", "result": 0.2, "unit": "g"}, {"measurement": "Activity", "setting": "[4]", "result": 40, "unit": "%"}, {"measurement": "Activity", "setting": "[5]", "result": 20, "unit": "%"}, {"measurement": "remaining at 2 h", "setting": "[6]", "result": 94.1, "unit": "%"}, {"measurement": "fraction unbound at 2 µM", "setting": "[7]", "result": 0.02}, {"measurement": "Activity", "setting": "[8]", "result": 35, "unit": "%"}, {"measurement": "Activity", "setting": "[9]", "result": 53, "unit": "%"}, {"measurement": "inhibition", "setting": "[10]", "result": 87.2, "unit": "%"}, {"measurement": "Cmax", "setting": "[11]", "result": 272, "unit": "µg/mL"}, {"measurement": "Tmax", "setting": "[12]", "result": 5, "unit": "min"}, {"measurement": "Tmax", "setting": "[13]", "result": 5, "unit": "min"}, {"measurement": "half-life", "setting": "[14]", "result": 48, "unit": "min"}, {"measurement": "half-life", "setting": "[15]", "result": 66, "unit": "min"}, {"measurement": "half-life", "setting": "[16]", "result": 228, "unit": "min"}, {"measurement": "CL/F", "setting": "[17]", "result": 154, "unit": "mL/min/kg"}, {"measurement": "bioavailability", "setting": "[18]", "result": 86, "unit": "%"}, {"measurement": "Activity", "setting": "[19]", "result": 19.1, "unit": "g"}, {"measurement": "Activity", "setting": "[20]", "result": 20.4, "unit": "g"}, {"measurement": "Activity", "setting": "[21]", "result": 0.1, "unit": "g"}, {"measurement": "Activity", "setting": "[22]", "result": 0.1, "unit": "g"}, {"measurement": "Activity", "setting": "[23]", "result": 0.1, "unit": "g"}, {"measurement": "Activity", "setting": "[24]", "result": 0.3, "unit": "g"}, {"measurement": "Activity", "setting": "[25]", "result": 0.2, "unit": "g"}, {"measurement": "Activity", "setting": "[26]", "result": "Non-Toxic"}]}
